Assays:
[1] = test system: HEK293; experiment: Inhibition of TNFalpha-induced NFkappaB (unknown origin) activation expressed in HEK293 cells at 20 uM after 6 hrs by luciferase reporter gene assay; format: cell-based; conditions: Homo sapiens
Procedure, shortened: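 HEK293 cells stably carrying an NF-κB response element–luciferase construct (hygromycin-selected). Seeded 2 × 10^4/well in DMEM with 10% FBS, antibiotics and 2 mM L-glutamine, grown 48 h. Fresh medium, then samples with recombinant human TNF-α 2 ng/mL (0.14 nM) for 6 h. Cells lysed, frozen overnight at −80 °C, luciferase luminescence read, percent inhibition calculated. TPCK positive control.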

[2] = test system: RAW264.7; experiment: Cancer chemopreventive activity in mouse RAW264.7 cells assessed as inhibition of LPS-induced nitric oxide production at 20 ug/mL treated 30 mins before LPS challenge measured after 20 hrs by Griess reagent assay
[3] = Cytotoxicity against human HEK293 cells assessed as cell survival at 20 uM by SRB assay; format: cell-based; conditions: read-out: Survival
Procedure, shortened: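 293/NFκB-luc cells seeded 2 × 10^4/well and grown 48 h. Run in parallel with the reporter assay: fresh medium, samples plus TNF-α 2 ng/mL for 6 h. Fixed with 20% TCA at 4 °C for 30 min, stained with 0.4% SRB in 1% acetic acid for 30 min at room temperature. Dye solubilised in 10 mM Tris base (pH 10), OD read at 515 nm, percent survival calculated.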

[4] = Cytotoxicity against mouse RAW264.7 cells assessed as cell survival at 20 ug/mL by SRB assay; format: cell-based; conditions: read-out: Survival
Procedure, shortened: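 RAW 264.7 cells run under the NO assay conditions (30 min sample pretreatment, then 1 μg/mL LPS for 20 h). Cells fixed with 10% TCA and stained with 0.4% SRB in 1% acetic acid. Bound dye dissolved in 10 mM Tris and OD read at 515 nm.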

[5] = Inhibition of TNFalpha-induced NFkappaB (unknown origin) activation expressed in HEK293 cells after 6 hrs by luciferase reporter gene assay; format: cell-based; conditions: Homo sapiens, HEK293, 6 h
Procedure, shortened: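 HEK293 cells stably transfected with luciferase reporter under multiple NF-κB response elements, seeded 2 × 10^4/well, grown 48 h in DMEM/10% FBS/2 mM glutamine. Medium replaced; cells given test substances plus human recombinant TNF-α 2 ng/mL (0.14 nM) for 6 h, lysed, frozen −80 °C overnight, luciferase luminescence read. Percent inhibition; IC50 from dilution series (top 20 μM), each tested three times, curve-fitted.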

[6] = test system: RAW264.7; experiment: Cancer chemopreventive activity in mouse RAW264.7 cells assessed as inhibition of LPS-induced nitric oxide production treated 30 mins before LPS challenge measured after 20 hrs by Griess reagent assay
[7] = test system: HEK293; experiment: Cytotoxicity against human HEK293 cells assessed as cell survival by SRB assay; format: cell-based
Procedure, shortened: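 293/NFκB-luc cells (HEK293 stably carrying NF-κB-response-element luciferase reporter) seeded 2 × 10^4/well, grown 48 h in DMEM/10% FBS; treated with samples plus TNF-α 2 ng/mL (0.14 nM) for 6 h. Then TCA-fixed (20%, 4 °C, 30 min), stained 0.4% SRB in 1% acetic acid, dye solubilized in 10 mM Tris base pH 10; OD 515 nm; percent survival at 20 μM.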

| SMILES | inhibition [1] [%] | inhibition at 20 µg/mL [2] [%] | viability at 20 µM [3] [%] | viability at 20 ug/mL [4] [%] | IC50 [5] [µM] | IC50 [6] [µM] | IC50 [7] [µM] |
| --- | --- | --- | --- | --- | --- | --- | --- |
| CC1=C(CO)C(=O)O[C@@H]([C@](C)(O)[C@H]2CC[C@@]3(O)[C@@H]4CC=C5CC=CC(=O)[C@]5(C)[C@H]4CC[C@]23C)C1 | 92.8 | 31.4 | 100 | 100 | 7 | – | – |
| CC1=C(CO)C(=O)O[C@@H]([C@](C)(O)[C@@]2(O)CC=C3[C@@H]4CC=C5CC=CC(=O)[C@]5(C)[C@H]4CC[C@@]32C)C1 [WITHACOAGULIN H] | 98.3 | 100 | 90.3 | 70.4 | 5 | 3.1 | – |
| CC1=C(C)C(=O)O[C@@H]([C@](C)(O)[C@]2(O)CC[C@@]3(O)[C@@H]4CC=C5CC=CC(=O)[C@]5(C)[C@H]4CC[C@]23C)C1 [WITHANOLIDE F] | 90.8 | 84.6 | 100 | 100 | 5.7 | 10.9 | – |
| CC1=C(CO)C(=O)O[C@@H]([C@](C)(O)[C@@]2(O)CC[C@H]3[C@@H]4CC=C5CC=CC(=O)[C@]5(C)[C@H]4CC[C@@]32C)C1 [WITHACOAGULIN G] | 90.1 | 100 | 93.2 | 96.7 | 11.8 | 1.9 | – |
| CC1=C(C)C(=O)O[C@@H]([C@](C)(O)[C@@]2(O)CC[C@]3(O)[C@@H]4CC=C5C=CCC(=O)[C@]5(C)[C@H]4CC[C@]23C)C1 [WITHACOAGULIN I] | 89.9 | 69.8 | 89.4 | 100 | 8.8 | 29 | – |
| CC1=C(C)C(=O)O[C@@H]([C@](C)(O)[C@H]2CC[C@@]3(O)[C@@H]4CC=C5CC=CC(=O)[C@]5(C)[C@H]4CC[C@]23C)C1 | 86.9 | 88.5 | 71.9 | 100 | 12.3 | 37.5 | – |
| CC1=C(CO)C(=O)O[C@@H]([C@](C)(O)[C@H]2CC=C3[C@@H]4CC=C5CC=CC(=O)[C@]5(C)[C@H]4CC[C@@]32C)C1 | 88.6 | 76.3 | 48.3 | 100 | 12.4 | 38.2 | – |
| Cc1ccc(S(=O)(=O)/C=C/C#N)cc1 | – | – | – | – | 5 | – | – |
| Cc1ccc(S(=O)(=O)N[C@@H](Cc2ccccc2)C(=O)CCl)cc1 [TPCK] | – | – | – | – | 10.8 | – | 3.8 |
| CC1=C(C)C(=O)O[C@@H]([C@](C)(O)C2=CC[C@@]3(O)[C@@H]4CC=C5CC=CC(=O)[C@]5(C)[C@H]4CC[C@]23C)C1 | 90.2 | 69.1 | 100 | 100 | 5.7 | 10.4 | – |
| CC1=C(CO)C(=O)O[C@@H]([C@](C)(O)[C@]2(O)CC[C@@]3(O)[C@@H]4CC=C5CC=CC(=O)[C@]5(C)[C@H]4CC[C@]23C)C1 | 90.1 | 95.1 | 88.6 | 100 | 1.6 | 6.9 | – |

From ChEMBL document CHEMBL2331521, “Biologically active withanolides from Withania coagulans” (J Nat Prod, 2013)
